The text below walks through data of ChEMBL document CHEMBL1147132, “Structure-activity relationship studies of gonadotropin-releasing hormone antagonists containing S-aryl/alkyl norcysteines and their oxidized derivatives” (J Med Chem, 2007).

Converted amounts (≈) assume the structure as drawn. Starred links: 1 amine or outer side, 2 acyl side, 3 side chain; linkers in the order of their positions; H or OH if unused. Non-standard residues stand in square brackets, D forms with d. Residues, ends and D or L forms follow the SMILES beside them. Phe(4-NH(5-NH2triazol-3-yl)) = Nc1nc(Nc2ccc(C[C@H](N)C(=O)O)cc2)n[nH]1; X1 = Nc1nc(Nc2ccc(C[C@@H](N[*:1])C(=O)[*:2])cc2)n[nH]1; dPhe(4-Cl) = N[C@H](Cc1ccc(Cl)cc1)C(=O)O; d2Nal = N[C@H](Cc1ccc2ccccc2c1)C(=O)O; Lys(iPr) = CC(C)NCCCC[C@H](N)C(=O)O; d3Pal = N[C@H](Cc1cccnc1)C(=O)O

For data set [1], the target named is T1, Gonadotropin-releasing hormone receptor (Rattus norvegicus, UniProt P30969).
T1 sequence (P30969 whole entry): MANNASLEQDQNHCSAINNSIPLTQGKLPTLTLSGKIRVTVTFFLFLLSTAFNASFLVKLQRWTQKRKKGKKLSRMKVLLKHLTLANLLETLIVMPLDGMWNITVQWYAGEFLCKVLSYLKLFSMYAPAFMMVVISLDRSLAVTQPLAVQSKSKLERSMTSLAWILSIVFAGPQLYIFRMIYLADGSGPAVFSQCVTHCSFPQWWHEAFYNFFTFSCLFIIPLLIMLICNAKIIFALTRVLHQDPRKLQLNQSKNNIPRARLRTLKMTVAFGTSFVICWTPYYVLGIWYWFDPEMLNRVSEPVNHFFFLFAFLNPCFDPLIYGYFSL
Kind of data set: Antagonist activity at rat GnRHR expressed in HEK293 cells assessed as inhibition of GnRH-induced luciferase response by reporter gene assay. The class given is functional, cell-based. In short, it runs like this: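 Rat GnRHR stably expressed in HEK293 cells, transiently transfected with an NFAT-responsive luciferase reporter, plated after 16 h and assayed next day. Compound in 1% DMSO was given 10 min before 1 nM GnRH (final), ≥5 h at 37 °C, then luminescence. Duplicates at 11 half-log concentrations. IC50 by four-parameter logistic fit, geometric mean of ≥2 experiments.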

Data set [2] can be described thus: Solubility in 5% mannitol. The class given is physicochemical.
For data set [3], the system named is Rattus norvegicus. Kind of data set: Inhibition of plasma testosterone levels in Sprague-Dawley rat at 19.6 uM, sc by enzyme-linked immunosorbent assay. The class given is functional. In short, it runs like this:
(§1)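 Intact adult male Sprague-Dawley rats (275–310 g, 3 per group) received subcutaneous mini-pumps for seven days. Solutions were in 1:3 DMSO/water: 19.6 μM (~0.66 nM/day/kg), or 9.8 μM (~0.33 nM/day/kg). Sham-operated controls. Plasma was sampled on days 3–7 and testosterone measured by ELISA. Values are means of days 4–7.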

The target in data set [4] is T2, Gonadotropin-releasing hormone receptor (Homo sapiens, UniProt P30968).
T2 sequence (P30968 whole entry): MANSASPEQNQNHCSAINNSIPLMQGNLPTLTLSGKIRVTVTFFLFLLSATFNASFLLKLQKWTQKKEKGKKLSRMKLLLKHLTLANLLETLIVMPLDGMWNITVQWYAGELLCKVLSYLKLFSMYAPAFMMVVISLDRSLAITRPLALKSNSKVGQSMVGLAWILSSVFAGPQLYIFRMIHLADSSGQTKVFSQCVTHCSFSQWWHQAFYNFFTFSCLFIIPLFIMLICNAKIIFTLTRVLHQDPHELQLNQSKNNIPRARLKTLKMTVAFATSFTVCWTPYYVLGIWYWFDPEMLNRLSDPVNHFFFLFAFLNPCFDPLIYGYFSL
Kind of data set: Antagonist activity at human GnRHR expressed in HEK293 cells assessed as inhibition of GnRH-induced luciferase response by reporter gene assay. The class given is functional, cell-based. In short, it runs like this: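 HEK293 cells stably expressing cloned human GnRHR and an LH alpha-subunit-promoter luciferase reporter, plated overnight. Compound in 1% DMSO was added 10 min before GnRH (1 nM final), then ≥5 h at 37 °C, 5% CO2, then luminescence. 11 half-log concentrations in duplicate. IC50 from four-parameter logistic fit, reported as geometric mean of ≥2 experiments.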
For orientation: A reporter such as luciferase makes a cellular process visible.

For data set [5], the target named is T3, Gonadotropin-releasing hormone receptor (Homo sapiens) (UniProt P30968).
T3 sequence (whole entry): T2 sequence (P30968 whole entry)
Put plainly: Antagonist activity at human GnRHR expressed in COS7 cells assessed as inhibition of GnRH-stimulated inositol phosphate production after 2 hrs. The class given is functional, cell-based. As to conditions: COS-7, filed as antagonist. In short, it runs like this:
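COS-7 cells transiently transfected with WT hGnRH-R cDNA, labelled 18 h at 37 °C with 4 μCi/mL [3H]myo-inositol in inositol-free DMEM. Cells were washed in medium with 5 mM LiCl, then co-incubated 2 h at 37 °C with 10−8 M GnRH plus analogue at 10−8 to 10−5 M. IP was measured by Dowex anion-exchange and scintillation counting. Triplicate, repeated three or more times.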

Data set [6] in a line: Ratio of IC50 for rat GnRHR to IC50 for human GnRHR in HEK293 cells. The class given is functional.
Data set [7] deals with Rattus norvegicus. Kind of data set: Inhibition of plasma testosterone levels in Sprague-Dawley rat at 9.8 uM, sc by enzyme-linked immunosorbent assay. The class given is functional. In outline: as §1

For `CS[C@H](NC(=O)[C@@H]1CCCN1C(=O)[C@H](CCCCNC(C)C)NC(=O)[C@H](CC(C)C)NC(=O)[C@@H](Cc1ccc(NC(C)=O)cc1)NC(=O)[C@H](Cc1ccc(NC(C)=O)cc1)NC(=O)[C@H](CO)NC(=O)[C@@H](Cc1cccnc1)NC(=O)[C@@H](Cc1ccc(Cl)cc1)NC(=O)[C@@H](Cc1ccc2ccccc2c1)NC(C)=O)C(N)=O`, the IC50 (commonly the concentration at which inhibition is half-maximal) is given as 1.7 nM (antagonist) in data set [1] and 0.8 nM (antagonist) in data set [4]. Also, in data set [2], the solubility (in general, the concentration that dissolves in the medium under given conditions) stood at 50 mg/mL (≈ 31.9 mM). Moreover, the Plasma testosterone level in the data set with Rattus norvegicus [3] is 2.21 ng/mL. In addition, the Activity entry in data set [5] is “Antagonist”. Further, the “Ratio IC50” value in data set [6] is 2.13.

In the case of `CS[C@@H](NC(=O)[C@@H]1CCCN1C(=O)[C@H](CCCCNC(C)C)NC(=O)[C@H](CC(C)C)NC(=O)[C@@H](Cc1ccc(NC(C)=O)cc1)NC(=O)[C@H](Cc1ccc(NC(C)=O)cc1)NC(=O)[C@H](CO)NC(=O)[C@@H](Cc1cccnc1)NC(=O)[C@@H](Cc1ccc(Cl)cc1)NC(=O)[C@@H](Cc1ccc2ccccc2c1)NC(C)=O)C(N)=O`, the concentration for half-maximal inhibition (IC50) is 1.7 nM (antagonist) in data set [1] and 0.6 nM (antagonist) in data set [4]. The compound also had a solubility in data set [2] of 50 mg/mL (≈ 31.9 mM). In addition, the Plasma testosterone level in the data set with Rattus norvegicus [3] came out at 1.97 ng/mL. Further, in data set [5], the Activity entry was “Antagonist”. Moreover, the “Ratio IC50” value in data set [6] stood at 2.83.

Take `CC(=O)Nc1ccc(C[C@H](NC(=O)[C@H](CO)NC(=O)[C@@H](Cc2cccnc2)NC(=O)[C@@H](Cc2ccc(Cl)cc2)NC(=O)[C@@H](Cc2ccc3ccccc3c2)NC(C)=O)C(=O)N[C@H](Cc2ccc(NC(C)=O)cc2)C(=O)N[C@H](C(=O)N[C@@H](CCCCNC(C)C)C(=O)N2CCC[C@H]2C(=O)N[C@H](C)C(N)=O)[S+]([O-])C(C)C)cc1` (some centres not stated): the results for the half-maximal inhibitory concentration (IC50) in data set [1] and in data set [4] were 3.2 nM (antagonist) and 1.2 nM (antagonist), respectively. In data set [2], this compound gave a solubility of 50 mg/mL (≈ 31.9 mM). In addition, the Plasma testosterone level in the data set on Rattus norvegicus [3] worked out at 3.22 ng/mL. In data set [6], the “Ratio IC50” value stood at 2.67.

With `CC(=O)Nc1ccc(C[C@H](NC(=O)[C@H](CO)NC(=O)[C@@H](Cc2cccnc2)NC(=O)[C@@H](Cc2ccc(Cl)cc2)NC(=O)[C@H](NC(C)=O)Sc2ccc3ccccc3c2)C(=O)N[C@H](Cc2ccc(NC(C)=O)cc2)C(=O)N[C@@H](CC(C)C)C(=O)N[C@@H](CCCCNC(C)C)C(=O)N2CCC[C@H]2C(=O)N[C@H](C)C(N)=O)cc1`, the results for the IC50 in data set [1] and in data set [4] were 4.4 nM (antagonist) and 0.73 nM (antagonist), respectively. The solubility in data set [2] turned out to be 50 mg/mL (≈ 32.2 mM). Further, the Plasma testosterone level in the data set with Rattus norvegicus [3] was 1.03 ng/mL. The Activity entry in data set [5] was “Antagonist”. The “Ratio IC50” value in data set [6] amounted to 6.03.

`CC(=O)N[C@H](Cc1ccc2ccccc2c1)C(=O)N[C@H](Cc1ccc(Cl)cc1)C(=O)N[C@H](Cc1cccnc1)C(=O)N[C@@H](CO)C(=O)N[C@@H](Cc1ccc(Nc2n[nH]c(N)n2)cc1)C(=O)N[C@H](Cc1ccc(Nc2n[nH]c(N)n2)cc1)C(=O)N[C@@H](CC(C)C)C(=O)N[C@@H](CCCCNC(C)C)C(=O)N1CCC[C@H]1C(=O)N[C@H](C)C(N)=O.CC(=O)O` [PRAZARELIX ACETATE] (Ac-[d2Nal][dPhe(4-Cl)][d3Pal]S[Phe(4-NH(5-NH2triazol-3-yl))][X1]L[Lys(iPr)]P[dA]-NH2): the concentration for half-maximal inhibition (IC50) in data set [1] is on record as 1.4 nM (antagonist); in data set [4] it was 1.36 nM (antagonist). In data set [2], the solubility stood at 50 mg/mL. The same compound displayed an Activity with Rattus norvegicus [7] of 1.39 ng/mL. This compound yielded a Plasma testosterone level with Rattus norvegicus [3] of 0.32 ng/mL. The “Ratio IC50” value in data set [6] was found to be 1.03.

For the compound `CS[C@H](NC(=O)[C@@H](Cc1cccnc1)NC(=O)[C@@H](Cc1ccc(Cl)cc1)NC(=O)[C@@H](Cc1ccc2ccccc2c1)NC(C)=O)C(=O)N[C@@H](Cc1ccc(NC(C)=O)cc1)C(=O)N[C@H](Cc1ccc(NC(C)=O)cc1)C(=O)N[C@@H](CC(C)C)C(=O)N[C@@H](CCCCNC(C)C)C(=O)N1CCC[C@H]1C(=O)N[C@H](C)C(N)=O`, the IC50 in data set [1] is reported as 2.4 nM (antagonist); in data set [4], 1.2 nM (antagonist). The same compound registered a solubility in data set [2] of 50 mg/mL (≈ 32.3 mM). In the data set on Rattus norvegicus [3], this compound returned a Plasma testosterone level of 1.99 ng/mL. Besides, the Activity result in data set [5] was “Antagonist”. Besides, the “Ratio IC50” value in data set [6] was determined as 2.

Regarding `CC(=O)Nc1ccc(C[C@H](NC(=O)[C@H](CO)NC(=O)[C@@H](Cc2cccnc2)NC(=O)[C@@H](Cc2ccc(Cl)cc2)NC(=O)[C@@H](Cc2ccc3ccccc3c2)NC(C)=O)C(=O)N[C@H](Cc2ccc(NC(C)=O)cc2)C(=O)N[C@@H](CC(C)C)C(=O)N[C@@H](CCCCNC(C)C)C(=O)N2CCC[C@H]2C(=O)N[C@H](C)C(N)=O)cc1` [ACYLINE], the values for the half-inhibitory concentration (IC50) in data set [1] and in data set [4] were 1.5 nM (antagonist) and 0.52 nM (antagonist), respectively. Besides, in data set [2], the solubility was determined as 50 mg/mL (≈ 32.6 mM). For the same compound, the Plasma testosterone level in the data set on Rattus norvegicus [3] is 0.69 ng/mL. The Activity entry in data set [5] was “Antagonist”. Further, the “Ratio IC50” value in data set [6] amounted to 2.89.

In the case of `CC(=O)Nc1ccc(C[C@H](NC(=O)[C@H](CO)NC(=O)[C@@H](Cc2cccnc2)NC(=O)[C@@H](Cc2ccc(Cl)cc2)NC(=O)[C@@H](Cc2ccc3ccccc3c2)NC(C)=O)C(=O)N[C@H](Cc2ccc(NC(C)=O)cc2)C(=O)N[C@@H](SC(C)C)C(=O)N[C@@H](CCCCNC(C)C)C(=O)N2CCC[C@H]2C(=O)N[C@H](C)C(N)=O)cc1`, the half-inhibitory concentration (IC50) in data set [1] is reported as 2.5 nM (antagonist); in data set [4], 0.31 nM (antagonist). For the same compound, the concentration in solution in data set [2] (solubility) was 50 mg/mL (≈ 32.2 mM). The compound also showed a Plasma testosterone level in the data set with Rattus norvegicus [3] of 1.59 ng/mL. For the same compound, in data set [5], the Activity result is “Antagonist”. For the same compound, in data set [6], the “Ratio IC50” value came out at 8.07.
